Data published in ChEMBL document CHEMBL1128256, “Synthesis, biological evaluation, and structure analysis of a series of new 1,5-anhydrohexitol nucleosides” (J Med Chem, 1995).

How the values were obtained:
HEL [1] = experiment: Tested for the cytotoxic concentration, required to reduce cell growth by 50% in human embryonic lung (HEL) cells.; format: functional
Summary of the method: (§1)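 Virus plaque formation assay in human embryonic lung (HEL) cells seeded in 96-well trays. Targets were TK+ VZV (Oka, YS), TK- VZV (07/1, YS/R) and CMV (AD169, Davis). Value is the concentration that reduces plaque number by 50%. Cytotoxicity in HEL cells was taken as the concentration that reduces cell growth by 50%.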

HEL [2] = experiment: Tested for the inhibitory concentration required to reduce thymidine kinase deficient Varicella-Zoster virus (TK- VZV) strain 07/1 plaque formation by 50%.; format: functional, cell-based; details: Homo sapiens
E6SM [3] = experiment: Tested for the minimum inhibitory concentration required to reduce herpes simplex virus type 2 (HSV-2) strain 196 induced cytopathogenicity by 50%.; format: functional; details: Homo sapiens
Summary of the method: (§2)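 Inhibition of virus-induced cytopathogenicity in human embryonic skin-muscle (E6SM) fibroblasts seeded in 96-well trays. Viruses were HSV-1 (KOS, F, McIntyre), TK- HSV-1 B2006, TK-/TK+ HSV-1 clinical isolate VMW-1837 and HSV-2 (G, 196, Lyons). […] MCC is the lowest concentration giving microscopically detectable alteration of normal cell morphology; highest concentration tested was 400 µg/mL.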

E6SM [4] = experiment: Tested for the minimum inhibitory concentration required to reduce thymidine kinase deficient herpes simplex virus type 1 (TK- HSV-1) strain B2006 induced cytopathogenicity by 50%.; format: functional; details: Homo sapiens; summary of the method: as §2
HEL [5] = experiment: Tested for the inhibitory concentration required to reduce cytomegalovirus (CMV) strain Davis plaque formation by 50%.; format: functional, cell-based; details: Homo sapiens; summary of the method: as §1
HEL [6] = experiment: Tested for the inhibitory concentration required to reduce cytomegalovirus (CMV) strain AD-169 plaque formation by 50%.; format: functional, cell-based; details: Homo sapiens; summary of the method: as §1
E6SM [7] = experiment: Tested for the minimum inhibitory concentration required to reduce herpes simplex virus type 2 (HSV-2) strain G induced cytopathogenicity by 50%.; format: functional; details: Homo sapiens; summary of the method: as §2
HEL [8] = experiment: Tested for the inhibitory concentration required to reduce thymidine kinase plus Varicella-Zoster virus (TK+ VZV) strain OKA plaque formation by 50%.; format: functional, cell-based; details: Homo sapiens; summary of the method: as §1
E6SM [9] = experiment: Tested for the minimum inhibitory concentration required to reduce herpes simplex virus type 1 (HSV-1) strain McIntyre induced cytopathogenicity by 50%.; format: functional; details: Homo sapiens; summary of the method: as §2
HEL [10] = experiment: Tested for the inhibitory concentration required to reduce thymidine kinase deficient Varicella-Zoster virus (TK- VZV) strain YS/R plaque formation by 50%.; format: functional, cell-based; details: Homo sapiens
E6SM [11] = experiment: Tested for the minimum inhibitory concentration required to reduce herpes simplex virus type 1 (HSV-1) strain F induced cytopathogenicity by 50%.; format: functional; details: Homo sapiens; summary of the method: as §2
E6SM [12] = experiment: Tested for the minimum cytotoxic concentration required to cause a microscopically detectable alteration of normal cell morphology in human embryonic skin muscle (E6SM) fibroblast cell cultures.; format: functional; summary of the method: as §2
E6SM [13] = experiment: Tested for the minimum inhibitory concentration required to reduce herpes simplex virus type 2 (HSV-2) strain Lyons induced cytopathogenicity by 50%.; format: functional; details: Homo sapiens; summary of the method: as §2
E6SM [14] = experiment: Tested for the minimum inhibitory concentration required to reduce herpes simplex virus type 1 (HSV-1) strain KOS induced cytopathogenicity by 50%.; format: functional; details: Homo sapiens; summary of the method: as §2
HEL [15] = experiment: Tested for the inhibitory concentration required to reduce thymidine kinase plus Varicella-Zoster virus (TK+ VZV) strain YS plaque formation by 50%; format: functional, cell-based; details: Homo sapiens; summary of the method: as §1
E6SM [16] = experiment: Tested for the minimum inhibitory concentration required to reduce herpes simplex virus type 1 (TK- / TK + HSV-1) strain VMW-1837 induced cytopathogenicity by 50%.; format: functional; details: Homo sapiens; summary of the method: as §2

O=c1ccn(C2COC(CO)C(O)C2)c(=O)[nH]1 (stereo unspecified)
> 40 mg/L: IC50 (HEL [2]) | IC50 (HEL [5]) | IC50 (HEL [6]) | IC50 (HEL [8]) | IC50 (HEL [10]) | IC50 (HEL [15])
> 50 mg/L: CC50 (HEL [1])
> 400 mg/L: MIC (E6SM [3]) | MIC (E6SM [4]) | MIC (E6SM [7]) | MIC (E6SM [9]) | MIC (E6SM [11]) | MIC (E6SM [13]) | MIC (E6SM [14]) | MIC (E6SM [16])
> 400 µg/mL: MCC (E6SM [12])
